Laboratory results as given in ChEMBL document CHEMBL4396949, “Anti-cancer potential of novel glycosylated 1,4-substituted triazolylchalcone derivatives” (Bioorg Med Chem Lett, 2019).

Legend:
[1] = test system: MCF7; test: Antiproliferative activity against human MCF7 cells incubated for 24 hrs by MTT assay; format: functional; conditions: MCF7, 24 h, read-out: LD50 (the source's name)
Method in brief: (§1)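 Cells exposed to compounds at […]; viability read by MTT assay. LD50 derived from concentration-response. MDA-MB-468: triple-negative (ER-, PR-, HER2-) breast cancer. MCF-7: ER+, PR+, HER2- breast cancer. WI-38: non-cancerous lung fibroblasts. Selectivity index taken as WI-38 LD50 divided by cancer-cell LD50.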

[2] = test system: MDA-MB-468; test: Antiproliferative activity against human MDA-MB-468 cells incubated for 24 hrs by MTT assay; format: functional; conditions: MDA-MB-468, 24 h, read-out: LD50 (the source's name); method in brief: as §1
[3] = Selectivity index, ratio of LD50 for human WI38 cells to LD50 for human MCF7 cells; format: toxicity; conditions: WI38 cells and MCF7 cells, read-out: Selectivity Index
Method in brief: (§2)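 MTT cytotoxicity after exposure to […] in MDA-MB-468, MCF-7 and WI-38 fibroblasts; LD50 determined per line; selectivity index calculated as WI-38 LD50 divided by cancer-cell LD50.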

[4] = Antiproliferative activity against human WI38 cells incubated for 24 hrs by MTT assay; format: cell-based, WI-38; conditions: read-out: LD50; method in brief: as §1
[5] = Selectivity index, ratio of LD50 for human WI38 cells to LD50 for human MDA-MB-468 cells; format: toxicity; conditions: WI38 cells and MDA-MB-468 cells, read-out: Selectivity Index; method in brief: as §2

SMILES	CC50 [1]	CC50 [2]	selectivity ratio [3]	CC50 at 24 h [4]	selectivity ratio [5]
O=C(/C=C/c1ccc(OCc2ccccc2)cc1)c1ccc(OCc2cn([C@@H]3O[C@H](CO)[C@@H](O)[C@H](O)[C@H]3O)nn2)cc1	79 µM	57 µM	0.86	68 µM	1.19
COc1cccc(/C=C/C(=O)c2ccc(OCc3cn([C@@H]4O[C@H](CO)[C@@H](O)[C@H](O)[C@H]4O)nn3)cc2)c1	63 µM	77 µM	1.16	73 µM	0.94
COc1ccc(/C=C/C(=O)c2ccc(OCc3cn([C@@H]4O[C@H](CO)[C@@H](O)[C@H](O)[C@H]4O)nn3)cc2)cc1OC	115 µM	88 µM	0.83	95 µM	1.08
COc1cc(/C=C/C(=O)c2cc(OC)c(OC)c(OC)c2)ccc1OCc1cn([C@@H]2O[C@H](CO)[C@@H](O)[C@H](O)[C@H]2O)nn1	87 µM	73 µM	0.77	67 µM	0.92
COc1cc(/C=C/C(=O)c2ccc([N+](=O)[O-])cc2)ccc1OCc1cn([C@@H]2O[C@H](CO)[C@@H](O)[C@H](O)[C@H]2O)nn1	76 µM	68 µM	0.99	75 µM	1.02
COc1ccccc1/C=C/C(=O)c1ccc(OCc2cn([C@@H]3O[C@H](CO)[C@@H](O)[C@H](O)[C@H]3O)nn2)cc1	97 µM	79 µM	1.06	103 µM	1.3
COc1ccc(C(=O)/C=C/c2ccc(OCc3cn([C@@H]4O[C@H](CO)[C@@H](O)[C@H](O)[C@H]4O)nn3)c(OC)c2)cc1OC	66 µM	67 µM	1.45	96 µM	1.43
O=C(/C=C/c1cccc([N+](=O)[O-])c1)c1ccc(OCc2cn([C@@H]3O[C@H](CO)[C@@H](O)[C@H](O)[C@H]3O)nn2)cc1	59 µM	64 µM	1.17	69 µM	1.07
COc1cc(/C=C/C(=O)c2ccc(C#N)cc2)ccc1OCc1cn([C@@H]2O[C@H](CO)[C@@H](O)[C@H](O)[C@H]2O)nn1	78 µM	82 µM	1.13	88 µM	1.07
O=C(/C=C/c1ccc([N+](=O)[O-])cc1)c1ccc(OCc2cn([C@@H]3O[C@H](CO)[C@@H](O)[C@H](O)[C@H]3O)nn2)cc1	54 µM	43 µM	1.19	64 µM	1.49
O=C(/C=C/c1ccccc1Cl)c1ccc(OCc2cn([C@@H]3O[C@H](CO)[C@@H](O)[C@H](O)[C@H]3O)nn2)cc1	72 µM	64 µM	0.94	68 µM	1.06
CCOc1ccc(/C=C/C(=O)c2ccc(OCc3cn([C@@H]4O[C@H](CO)[C@@H](O)[C@H](O)[C@H]4O)nn3)cc2)cc1	68 µM	74 µM	1.15	78 µM	1.05
COc1cc(/C=C/C(=O)c2ccccc2)ccc1OCc1cn([C@@H]2O[C@H](CO)[C@@H](O)[C@H](O)[C@H]2O)nn1	123 µM	89 µM	0.8	98 µM	1.1
COc1cc(/C=C/C(=O)c2ccc(OCc3cn([C@@H]4O[C@H](CO)[C@@H](O)[C@H](O)[C@H]4O)nn3)cc2)cc(OC)c1	72 µM	33 µM	0.72	52 µM	1.56
COc1ccc(/C=C/C(=O)c2ccc(OCc3cn([C@@H]4O[C@H](CO)[C@@H](O)[C@H](O)[C@H]4O)nn3)cc2)cc1OCc1ccccc1	84 µM	64 µM	1.25	105 µM	1.64
O=C(/C=C/c1ccc(Cl)c(Cl)c1)c1ccc(OCc2cn([C@@H]3O[C@H](CO)[C@@H](O)[C@H](O)[C@H]3O)nn2)cc1	65 µM	59 µM	0.85	55 µM	0.93
CC(=O)O[C@H]1C(=O)[C@@]2(C)[C@H]([C@H](OC(=O)c3ccccc3)[C@]3(O)C[C@H](OC(=O)[C@H](O)[C@@H](NC(=O)c4ccccc4)c4ccccc4)C(C)=C1C3(C)C)[C@]1(OC(C)=O)CO[C@@H]1C[C@@H]2O [PACLITAXEL]	29 µM	27 µM	1.2	35 µM	1.29
O=C(/C=C/c1cc(Cl)cc(Cl)c1)c1ccc(OCc2cn([C@@H]3O[C@H](CO)[C@@H](O)[C@H](O)[C@H]3O)nn2)cc1	74 µM	62 µM	0.86	64 µM	1.03
COc1ccc(/C=C/C(=O)c2ccc(OCc3cn([C@@H]4O[C@H](CO)[C@@H](O)[C@H](O)[C@H]4O)nn3)cc2)cc1	53 µM	39 µM	1.36	72 µM	1.84
COc1cc(/C=C/C(=O)c2ccc(OCc3cn([C@@H]4O[C@H](CO)[C@@H](O)[C@H](O)[C@H]4O)nn3)cc2)cc(OC)c1OC	84 µM	51 µM	0.64	54 µM	1.06
COc1cc([C@@H]2c3cc4c(cc3[C@@H](O[C@@H]3O[C@@H]5CO[C@@H](C)O[C@H]5[C@H](O)[C@H]3O)[C@H]3COC(=O)[C@H]23)OCO4)cc(OC)c1O [ETOPOSIDE]	38 µM	34 µM	0.95	36 µM	1.06
COc1cc(/C=C/C(=O)c2ccc(Br)cc2)ccc1OCc1cn([C@@H]2O[C@H](CO)[C@@H](O)[C@H](O)[C@H]2O)nn1	99 µM	65 µM	0.9	89 µM	1.37
